Reference: ChEMBL document CHEMBL1687886, “N-cyclic bay-substituted perylene G-quadruplex ligands have selective antiproliferative effects on cancer cells and induce telomere damage” (J Med Chem, 2011)
Calls of active or inactive are those of the source. The rule behind the calls is not given here.

Legend:
Nucleic Acid [1] = test: Binding affinity to human 21-TT G-quadruplex DNA structure assessed as first step association constant by electrospray ionization mass spectrometry; assay type: nucleic-acid assay
In short: (§1)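 ESI-MS in 150 mM ammonium acetate; DNA 5 μM final (per duplex or quadruplex unit); ligand at drug/DNA ratios 0.5 to 4. Methanol (15%) added just before injection, after binding equilibrium. K1 and K2 for 1:1 and 2:1 complexes, and % bound DNA, taken from relative peak intensities assuming equal response factors. At least three repeats.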

Nucleic Acid [2] = test: Binding affinity to human 21-TT G-quadruplex DNA structure assessed as second step association constant by electrospray ionization mass spectrometry; assay type: nucleic-acid assay; in short: as §1
Nucleic Acid [3] = test: Binding affinity to human DK66 duplex DNA structure assessed as first step association constant by electrospray ionization mass spectrometry; assay type: nucleic-acid assay; in short: as §1
Nucleic Acid [4] = test: Binding affinity to human DK66 duplex DNA structure assessed as second step association constant by electrospray ionization mass spectrometry; assay type: nucleic-acid assay; in short: as §1
Nucleic Acid [5] = test: Stabilization of 21-mer human F21T G4-telomeric quadruplex assessed as change in melting temperature at 1 uM by FRET assay; assay type: nucleic-acid assay
Nucleic Acid [6] = test: Stabilization of human duplex DNA T-loop assessed as change in melting temperature at 1 uM by FRET assay; assay type: nucleic-acid assay
Nucleic Acid [7] = test: Binding affinity to human 21-TT G-quadruplex DNA structure assessed as bound DNA at 5:5 DNA to drug ratio by electrospray ionization mass spectrometry; assay type: nucleic-acid assay; in short: as §1
Nucleic Acid [8] = test: Binding affinity to human 21-TT G-quadruplex DNA structure assessed as bound DNA at 5:10 DNA to drug ratio by electrospray ionization mass spectrometry; assay type: nucleic-acid assay; in short: as §1
Nucleic Acid [9] = test: Binding affinity to human DK66 duplex DNA structure assessed as bound DNA at 5:5 DNA to drug ratio by electrospray ionization mass spectrometry; assay type: nucleic-acid assay; in short: as §1
Nucleic Acid [10] = test: Binding affinity to human DK66 duplex DNA structure assessed as bound DNA at 5:10 DNA to drug ratio by electrospray ionization mass spectrometry; assay type: nucleic-acid assay; in short: as §1
Nucleic Acid [11] = test: Binding affinity to human 21-TT G-quadruplex DNA structure at 1:1 DNA to calf thymus DNA ratio by competitive inhibition assay; assay type: nucleic-acid assay; parameters: concentration or dose not given beside the values
In short: (§2)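 ESI-MS competition: quadruplex DNA and ligand each 5 μM final, plus calf thymus DNA at duplex/quadruplex ratios 1 and 5 (by phosphate concentration), in ammonium acetate. Percentage bound quadruplex and normalized bound quadruplex (N%) measured by mass spectrometry. SD over at least three independent experiments.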

Nucleic Acid [12] = test: Binding affinity to human 21-TT G-quadruplex DNA structure at 1:5 DNA to calf thymus DNA ratio by competitive inhibition assay; assay type: nucleic-acid assay; parameters: concentration or dose not given beside the values; in short: as §2
BJ [13] = test: Induction of DNA damage response in human BJ cells expressing SV40 early region EHLT assessed as phosphorylation of gamma H2AX at 0.25 uM after 24 hrs by immunofluorescence method; assay type: functional, cell-based
In short: (§3)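 BJ-EHLT and BJ-hTERT fibroblasts exposed to a range of concentrations for 24 h. Fixed in 2% formaldehyde, permeabilized in 0.25% Triton X-100, immunostained for γ-H2AX and 53BP1. Percentage of positive cells scored. Three independent experiments, SD.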

BJ [14] = test: Induction of DNA damage response in human BJ cells expressing SV40 early region EHLT assessed as phosphorylation of […] after 24 hrs by immunofluorescence method; assay type: functional, cell-based; in short: as §3
BJ [15] = test: Antiproliferative activity against human BJ cells expressing SV40 early region EHLT at 0.5 uM after 24 hrs by Coulter counter method; assay type: functional, cell-based
In short: (§4)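 Cells seeded at 5 ×10^4 per dish; compounds freshly dissolved and added to the medium 24 h after plating, at 0.5 μM or 3 μM (3 μM only for one derivative). Cell number by Coulter counting and viability by trypan blue exclusion daily, day 1 to day 8. Growth inhibition of treated vs untreated cells calculated at days 2, 4, 6 and 8. Representative experiments in quintuplicate, SD shown.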

BJ [16] = test: Growth inhibition of human BJ cells expressing SV40 early region EHLT at 0.5 uM on day 8 by trypan blue assay; assay type: functional; conditions: 192 h, read-out: GI; in short: as §4
BJ [17] = test: Antiproliferative activity against human BJ cells expressing TERT at 0.5 uM after 2 to 8 days by trypan blue assay; assay type: cell-based; in short: as §4
BJ [18] = test: Cell cycle arrest in human BJ cells expressing TERT assessed as accumulation at G0/G1 stage at 0.5 uM after 24 hrs by propidium iodide staining based flow cytometry (reference value: 61%); assay type: ADME
BJ [19] = test: Cell cycle arrest in human BJ cells expressing TERT assessed as accumulation at S stage at 0.5 uM after 24 hrs by propidium iodide staining based flow cytometry (reference value: 21%); assay type: ADME
BJ [20] = test: Cell cycle arrest in human BJ cells expressing TERT assessed as accumulation at G2/M stage at 0.5 uM after 24 hrs by propidium iodide staining based flow cytometry (reference value: 17%); assay type: ADME
BJ [21] = test: Cell cycle arrest in human BJ cells expressing TERT assessed as accumulation at G0/G1 stage at 0.5 uM after 48 hrs by propidium iodide staining based flow cytometry (reference value: 80%); assay type: ADME
BJ [22] = test: Cell cycle arrest in human BJ cells expressing TERT assessed as accumulation at S stage at 0.5 uM after 48 hrs by propidium iodide staining based flow cytometry (reference value: 12%); assay type: ADME
BJ [23] = test: Cell cycle arrest in human BJ cells expressing TERT assessed as accumulation at G2/M stage at 0.5 uM after 48 hrs by propidium iodide staining based flow cytometry (reference value: 6%); assay type: ADME
BJ [24] = test: Cell cycle arrest in human BJ cells expressing TERT assessed as accumulation at G0/G1 stage at 0.5 uM after 72 hrs by propidium iodide staining based flow cytometry (reference value: 83%); assay type: ADME
BJ [25] = test: Cell cycle arrest in human BJ cells expressing TERT assessed as accumulation at S stage at 0.5 uM after 72 hrs by propidium iodide staining based flow cytometry (reference value: 10%); assay type: ADME
BJ [26] = test: Cell cycle arrest in human BJ cells expressing TERT assessed as accumulation at G2/M stage at 0.5 uM after 72 hrs by propidium iodide staining based flow cytometry (reference value: 5%); assay type: ADME
BJ [27] = test: Cell cycle arrest in human BJ cells expressing TERT assessed as accumulation at G0/G1 stage at 0.5 uM after 96 hrs by propidium iodide staining based flow cytometry (reference value: 86%); assay type: ADME
BJ [28] = test: Cell cycle arrest in human BJ cells expressing TERT assessed as accumulation at S stage at 0.5 uM after 96 hrs by propidium iodide staining based flow cytometry (reference value: 9%); assay type: ADME
BJ [29] = test: Cell cycle arrest in human BJ cells expressing TERT assessed as accumulation at G2/M stage at 0.5 uM after 96 hrs by propidium iodide staining based flow cytometry (reference value: 4%); assay type: ADME
[30] = molecular target: Telomerase reverse transcriptase (Homo sapiens, UniProt O14746); test: Inhibition of human Telomerase activity in cell free system by TRAP assay
Sequence of Telomerase reverse transcriptase (O14746 whole entry): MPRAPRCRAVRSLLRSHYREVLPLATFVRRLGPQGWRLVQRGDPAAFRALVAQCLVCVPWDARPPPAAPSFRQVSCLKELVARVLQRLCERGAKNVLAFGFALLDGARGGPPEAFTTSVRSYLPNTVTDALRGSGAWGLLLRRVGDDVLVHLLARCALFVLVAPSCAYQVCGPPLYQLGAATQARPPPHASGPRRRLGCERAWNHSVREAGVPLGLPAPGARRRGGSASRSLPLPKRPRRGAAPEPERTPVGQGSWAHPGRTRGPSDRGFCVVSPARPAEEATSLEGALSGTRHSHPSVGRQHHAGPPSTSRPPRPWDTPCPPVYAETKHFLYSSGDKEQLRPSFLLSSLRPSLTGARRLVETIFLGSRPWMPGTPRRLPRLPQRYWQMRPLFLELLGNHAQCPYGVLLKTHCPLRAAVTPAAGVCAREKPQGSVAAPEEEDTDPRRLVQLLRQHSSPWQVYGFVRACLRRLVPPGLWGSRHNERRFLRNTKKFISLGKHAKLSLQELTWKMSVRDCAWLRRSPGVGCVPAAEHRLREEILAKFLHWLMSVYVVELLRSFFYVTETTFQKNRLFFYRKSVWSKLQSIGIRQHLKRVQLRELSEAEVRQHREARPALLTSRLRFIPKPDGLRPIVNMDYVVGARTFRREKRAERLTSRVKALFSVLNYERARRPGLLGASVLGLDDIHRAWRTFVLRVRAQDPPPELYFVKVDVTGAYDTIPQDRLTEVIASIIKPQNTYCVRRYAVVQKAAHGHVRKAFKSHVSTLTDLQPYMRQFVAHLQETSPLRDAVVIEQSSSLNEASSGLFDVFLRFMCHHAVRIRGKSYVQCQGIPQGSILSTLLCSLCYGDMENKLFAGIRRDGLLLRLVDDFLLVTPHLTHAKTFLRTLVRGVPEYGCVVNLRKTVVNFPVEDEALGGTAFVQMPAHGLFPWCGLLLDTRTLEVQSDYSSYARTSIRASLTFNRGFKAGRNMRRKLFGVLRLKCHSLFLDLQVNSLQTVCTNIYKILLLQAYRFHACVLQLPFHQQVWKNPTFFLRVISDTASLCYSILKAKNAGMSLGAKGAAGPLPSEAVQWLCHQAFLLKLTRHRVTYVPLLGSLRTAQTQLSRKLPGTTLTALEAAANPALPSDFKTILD
In short: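 Cell-free TRAP: protein extract incubated with compound at 1 to 50 μM so telomerase elongates the substrate oligonucleotide. Before PCR, phenol/chloroform/isoamyl-alcohol (50:49:1) extraction removes the ligand and DNA is precipitated overnight at -20 °C. Amplification uses a 36 bp ITAS; products are resolved on 12% PAGE and stained with SYBR Green. Signals are corrected by the no-extract control and normalized to untreated, giving dose-response IC50. Mean of three experiments.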

BJ [31] = test: Induction of DNA damage response in human BJ cells expressing human TERT assessed as phosphorylation of gamma H2AX after 24 hrs by immunofluorescence; assay type: functional, cell-based; in short: as §3
BJ [32] = test: Induction of DNA damage response in human BJ cells expressing human TERT assessed as phosphorylation of […] after 24 hrs by immunofluorescence; assay type: functional, cell-based; in short: as §3
Nucleic Acid [33] = test: Binding affinity to human DK66 duplex DNA structure assessed as bound DNA at 5:20 DNA to drug ratio by electrospray ionization mass spectrometry; assay type: nucleic-acid assay; in short: as §1
BJ [34] = test: Induction of DNA damage response in human BJ cells expressing SV40 early region EHLT assessed as phosphorylation of gamma H2AX at 3 uM after 24 hrs by immunofluorescence; assay type: functional, cell-based; in short: as §3
BJ [35] = test: Antiproliferative activity against human BJ cells expressing SV40 early region EHLT at 3 uM after 24 hrs by Coulter counter method; assay type: functional, cell-based; conditions: TDE = time-dependent effect; in short: as §4
BJ [36] = test: Growth inhibition of human BJ cells expressing SV40 early region EHLT at 3 uM on day 8 after 24 hrs trypan blue assay; assay type: functional; conditions: read-out: GI; in short: as §4

| log Ks (Nucleic Acid [1]) | log Ks (Nucleic Acid [2]) | log Ks (Nucleic Acid [3]) | log Ks (Nucleic Acid [4]) | ΔTm (Nucleic Acid [5]) | ΔTm (Nucleic Acid [6]) | Activity (Nucleic Acid [7]) | Activity (Nucleic Acid [8]) | Activity (Nucleic Acid [9]) | Activity (Nucleic Acid [10]) | Activity (Nucleic Acid [11]) | Activity (Nucleic Acid [12]) | Activity (BJ [18]) | Activity (BJ [19]) | SMILES | Activity (BJ [13]) | Activity (BJ [14]) | inhibition of growth at 0.5 µM (BJ [16]) | Activity (BJ [17]) | Activity (BJ [31]) | Activity (BJ [32]) | further results |
| --- | --- | --- | --- | --- | --- | --- | --- | --- | --- | --- | --- | --- | --- | --- | --- | --- | --- | --- | --- | --- | --- |
| 5.4 | 5.6 | 4.9 | 4.2 | 27.4 °C | 2.9 °C | 45% | 77% | 27% | 44% | 40% | 22% | 35.1% | 13.9% | CN1CCN(c2cc3c4c(ccc5c6c(N7CCN(C)CC7)cc7c8c(ccc(c2c45)c86)C(=O)N(CCN2CCCCC2)C7=O)C(=O)N(CCN2CCCCC2)C3=O)CC1 | Active | Active | 50% | Toxic | Dose-dependent effect | Dose-dependent effect | Activity (BJ [15]; in the assay text read “after 2 to 8 days” for “after 24 hrs”, TDE = time-dependent effect): tde; Activity (BJ [20]): 51%; Activity (BJ [21]): 39.8%; Activity (BJ [22]): 5%; Activity (BJ [23]): 55.2%; Activity (BJ [24]): 35.2%; Activity (BJ [25]): 6.6%; Activity (BJ [26]): 58.2%; Activity (BJ [27]): 33.1%; Activity (BJ [28]): 6.5%; Activity (BJ [29]): 60.4%; IC50 [30]: 10 µM |
| 5.5 | 5 | 5.4 | 4.9 | 35.5 °C | 2.3 °C | 48% | 76% | 43% | 66% | 46% | 32% | 42% | 3.8% | CN(C)CCCN1CCN(c2cc3c4c(ccc5c6ccc7c8c(ccc(c2c45)c86)C(=O)N(CCN2CCCCC2)C7=O)C(=O)N(CCN2CCCCC2)C3=O)CC1 | Active | Active | 50% | Toxic | Dose-dependent effect | Dose-dependent effect | Activity (BJ [15]; TDE = time-dependent effect, in the assay text read “after 2 to 8 days” for “after 24 hrs”): tde; Activity (BJ [20]): 54.2%; Activity (BJ [21]): 35.4%; Activity (BJ [22]): 3.5%; Activity (BJ [23]): 61.1%; Activity (BJ [24]): 34.7%; Activity (BJ [25]): 7.3%; Activity (BJ [26]): 58%; Activity (BJ [27]): 38.2%; Activity (BJ [28]): 7.6%; Activity (BJ [29]): 54.2%; IC50 [30]: 3 µM |
| 4.8 | 4.6 | 3.8 | – | 18.7 °C | 0.2 °C | 22% | 33% | – | – | 13% | 9% | – | – | O=C1c2ccc3c4c(N5CCCCC5)cc5c6c(ccc(c7c(N8CCCCC8)cc(c2c37)C(=O)N1CCN1CCCCC1)c64)C(=O)N(CCN1CCCCC1)C5=O | – | – | – | Toxic | Dose-dependent effect | Dose-dependent effect | Activity (Nucleic Acid [33]): 12%; Activity (BJ [34]): Active; Activity (BJ [35]): tde; inhibition of growth at 3 µM (BJ [36]): 50% |
| 4.7 | 4.8 | 4.2 | – | 9.3 °C | -0.2 °C | 23% | 34% | – | – | 19% | 14% | – | – | O=C1c2ccc3c4c(N5CCCCC5)cc5c6c(ccc(c7c(N8CCCCC8)cc(c2c37)C(=O)N1CCOCCN1CCCCC1)c64)C(=O)N(CCOCCN1CCCCC1)C5=O | – | – | – | – | – | – | Activity (Nucleic Acid [33]): 20% |
